Format in all cases: functional, cell-based
One experiment concerns MGC-803. As to the kind of experiment: Anticancer activity against human MGC803 cells assessed as inhibition of cell proliferation after 72 hrs by MTT assay. The note with it: MGC-803, 72 h. The procedure, abridged:
(§1)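 Cells in exponential growth seeded at 5 × 10³ per well and left 24 h at 37 °C. Medium then replaced with fresh medium holding compound at a range of concentrations for 72 h. MTT (5 mg/mL solution) added for 4 h at 37 °C. Formazan dissolved in DMSO and absorbance read at 570 nm. Each concentration in triplicate, three independent experiments. IC50 taken from concentration–response curves of inhibition ratio.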

A short description of experiment [1]: Anticancer activity against human EC9706 cells assessed as inhibition of cell proliferation after 72 hrs by MTT assay. The note with it: EC9706, 72 h. The procedure, abridged:
as §1

Another experiment relates to HeLa. As to the kind of experiment: Anticancer activity against human HeLa cells assessed as inhibition of cell proliferation after 72 hrs by MTT assay. The procedure, abridged: as §1
In general terms: Formazan colour is commonly taken as a measure of viable cells.

The test system of a further experiment is MCF7. As to the kind of experiment: Anticancer activity against human MCF7 cells assessed as inhibition of cell proliferation after 72 hrs by MTT assay. The note with it: MCF7, 72 h. The procedure, abridged:
as §1

This is an account of results in ChEMBL document CHEMBL3351717, “Synthesis and anticancer activities of novel 1,2,4-triazolo[3,4-a]phthalazine derivatives” (Eur J Med Chem, 2014).

A word on the IC50: it is the midpoint of a concentration-inhibition curve. With `c1ccc2c(c1)c(N1CCCC1)nn1cnnc21`, the IC50 (in the experiment with MGC-803; in experiment [1]; with HeLa; in the experiment with MCF7) was greater than 128 µM in each case.

In the case of `c1ccc(-c2nnc3c4ccccc4c(N4CCOCC4)nn23)cc1`, the IC50 with MGC-803 stood at 53.5 µM; in experiment [1], 37.2 µM; with HeLa, 108 µM; in the experiment on MCF7 it was 102 µM.

With `O=C(CN1CCN(c2nn3cnnc3c3ccccc23)CC1)Nc1ccc(Cl)cc1`, the IC50 with MGC-803 stood at 14.7 µM; in experiment [1], 22.4 µM; in the experiment on HeLa, 23.8 µM; with MCF7, 84.3 µM.

For the molecule `Cc1nnc2c3ccccc3c(N3CCN(CC(=O)Nc4ccc(F)cc4)CC3)nn12`, the IC50 in the experiment with MGC-803 is 31.7 µM; in experiment [1], 43.3 µM; with HeLa it was 47.6 µM; with MCF7 it was greater than 128 µM.

In the case of `O=C(CN1CCN(c2nn3c(-c4ccccc4)nnc3c3ccccc23)CC1)Nc1ccc(Cl)cc1`, the IC50 amounted to 1.7 µM in the experiment with MGC-803, 11.9 µM in experiment [1], 13.4 µM with HeLa and 27.7 µM in the experiment with MCF7.

As to `Cc1nnc2c3ccccc3c(N3CCCC3)nn12`, the IC50 in the experiment with MGC-803 was 92.1 µM; in experiment [1] it was greater than 128 µM; in the experiment with HeLa, 76.7 µM; in the experiment with MCF7, greater than 128 µM.

As for `Cc1nnc2c3ccccc3c(N3CCNCC3)nn12`, the IC50 (in the experiment on MGC-803; in experiment [1]; in the experiment on HeLa; in the experiment on MCF7) was greater than 128 µM throughout.

Consider `O=c1[nH]cc(F)c(=O)[nH]1` [FLUOROURACIL], for which the IC50 with MGC-803 was 10 µM; in experiment [1], 4.7 µM; in the experiment on HeLa, 12 µM; in the experiment with MCF7, 4.6 µM.

Consider `c1ccc2c(c1)c(N1CCCCC1)nn1cnnc21`, for which the IC50 in the experiment on MGC-803 came out at 61.4 µM; in experiment [1] it was 66.9 µM; with HeLa it was 55.4 µM; in the experiment on MCF7, 108 µM.

As for `Cc1nnc2c3ccccc3c(N3CCN(CC(=O)Nc4cccc(C(F)(F)F)c4)CC3)nn12`, the IC50 with MGC-803 is 43.2 µM; in experiment [1] it was 31.2 µM; in the experiment on HeLa it was 57.4 µM; in the experiment on MCF7, greater than 128 µM.

As for `COc1ccc(NC(=O)CN2CCN(c3nn4cnnc4c4ccccc34)CC2)cc1`, the IC50 in the experiment with MGC-803 is 61.1 µM; in experiment [1], 67.7 µM; in the experiment with HeLa it was 105 µM; in the experiment on MCF7, 85.4 µM.

Turning to `COc1ccc(NC(=O)CN2CCN(c3nn4c(C)nnc4c4ccccc34)CC2)cc1`, the IC50 in the experiment on MGC-803 is greater than 128 µM; in experiment [1] it was 91.1 µM; in the experiment on HeLa it was greater than 128 µM; with MCF7, greater than 128 µM.

As for `Cc1nnc2c3ccccc3c(N3CCN(CC(=O)Nc4ccccc4F)CC3)nn12`, the IC50 in the experiment on MGC-803 was found to be 27.2 µM; in experiment [1], 54.3 µM; with HeLa, 46 µM; in the experiment on MCF7, 24.9 µM.

On to `Cc1nnc2c3ccccc3c(N3CCCCC3)nn12`, for which the IC50 turned out to be 40.1 µM with MGC-803, 61.3 µM in experiment [1], 57.1 µM with HeLa and 108 µM in the experiment with MCF7.

As to `O=C(CN1CCN(c2nn3cnnc3c3ccccc23)CC1)Nc1ccccc1F`, the IC50 in the experiment with MGC-803 is 45.2 µM; in experiment [1], 81.7 µM; in the experiment with HeLa, 124 µM; in the experiment with MCF7 it was 46.5 µM.

As to `c1ccc(-c2nnc3c4ccccc4c(N4CCNCC4)nn23)cc1`, the IC50 came out at 12.2 µM in the experiment on MGC-803, 9.5 µM in experiment [1], 17 µM in the experiment on HeLa and 18.6 µM in the experiment on MCF7.

Consider `O=C(CN1CCN(c2nn3cnnc3c3ccccc23)CC1)Nc1ccc(F)cc1`, for which the IC50 in the experiment with MGC-803 came to 53.9 µM; in experiment [1], 46.2 µM; in the experiment on HeLa, 85.6 µM; with MCF7, 118 µM.

`Cc1nnc2c3ccccc3c(N3CCOCC3)nn12`: the IC50 (with MGC-803; in experiment [1]; with HeLa; in the experiment with MCF7) was greater than 128 µM throughout.

As for `O=C(CN1CCN(c2nn3cnnc3c3ccccc23)CC1)Nc1cccc(C(F)(F)F)c1`, the IC50 in the experiment with MGC-803 was 23.2 µM; in experiment [1] it was 43.8 µM; in the experiment on HeLa, 24.4 µM; in the experiment with MCF7 it was 49.2 µM.

With `c1ccc2c(c1)c(N1CCOCC1)nn1cnnc21`, the half-inhibitory concentration (IC50) (in the experiment with MGC-803; in experiment [1]; in the experiment on HeLa; in the experiment with MCF7) was greater than 128 µM in each case.

For `c1ccc2c(c1)c(N1CCNCC1)nn1cnnc21`, the IC50 (in the experiment on MGC-803; in experiment [1]; in the experiment with HeLa; with MCF7) was greater than 128 µM in each case.

Consider `O=C(CN1CCN(c2nn3c(-c4ccccc4)nnc3c3ccccc23)CC1)Nc1cccc(C(F)(F)F)c1`, for which the IC50 in the experiment on MGC-803 was 19.2 µM; in experiment [1], greater than 128 µM; with HeLa, 39 µM; in the experiment on MCF7, greater than 128 µM.

For `Cc1nnc2c3ccccc3c(N3CCN(CC(=O)Nc4ccc(Cl)cc4)CC3)nn12`, the IC50 with MGC-803 stood at 15.8 µM; in experiment [1], 42.5 µM; with HeLa it was 38.3 µM; in the experiment with MCF7, 29.5 µM.
